≈ marks a conversion by molar mass, not a printed value.
Legend:
[1] = system: Escherichia coli; test: Antimicrobial activity against Escherichia coli DH10B harboring recombinant Aeromonas allosaccharophila AL-1 beta-lactamase PER1 by agar dilution method; type: functional; settings: K-12 DH10B
[2] = system: Escherichia coli; test: Antimicrobial activity against Escherichia coli DH10B by agar dilution method; type: functional; settings: K-12 DH10B
Method in brief: (§1)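 MICs measured by agar dilution on Mueller-Hinton agar plates, the method used for imipenem and imipenem combined with clavulanate; other MICs were obtained by Etest. Results were interpreted according to CLSI guidelines. Test strains were E. coli DH10B recombinants carrying cloned PER-1, PER-2 or PER-6 β-lactamase genes.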

[3] = system: Escherichia coli; test: Antimicrobial activity against Escherichia coli DH10B harboring recombinant Aeromonas allosaccharophila AL-1 beta-lactamase PER6 by agar dilution method; type: functional; settings: K-12 DH10B
[4] = system: Aeromonas allosaccharophila; test: Antimicrobial activity against Aeromonas allosaccharophila AL-1 expressing beta-lactamase PER6 by agar dilution method; type: functional
Method in brief: (§2)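 The test organism was environmental isolate AL-1, recovered from Seine River water on MacConkey agar containing ceftazidime (2 μg/ml). It was identified by API 32GN and 16S rRNA gene sequencing. MICs were determined by agar dilution on Mueller-Hinton agar and interpreted by CLSI guidelines.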

[5] = system: Escherichia coli; test: Antimicrobial activity against Escherichia coli DH10B harboring recombinant Aeromonas allosaccharophila AL-1 beta-lactamase PER2 by agar dilution method; type: functional; settings: K-12 DH10B
[6] = system: Aeromonas allosaccharophila; test: Ratio of Kcat to Km for Aeromonas allosaccharophila AL-1 beta-lactamase PER2
[7] = system: Aeromonas allosaccharophila; test: Antimicrobial activity against Aeromonas allosaccharophila AL-1 expressing beta-lactamase PER6 by agar dilution method in presence of 4 ug/ml of clavulanic acid; type: functional; method in brief: as §2
[8] = system: Escherichia coli; test: Antimicrobial activity against Escherichia coli DH10B by agar dilution method in presence of 4 ug/ml of clavulanic acid; type: functional; settings: K-12 DH10B; method in brief: as §1
[9] = system: Escherichia coli; test: Antimicrobial activity against Escherichia coli DH10B harboring recombinant Aeromonas allosaccharophila AL-1 beta-lactamase PER6 by agar dilution method in presence of 4 ug/ml of clavulanic acid; type: functional; settings: K-12 DH10B
[10] = system: Escherichia coli; test: Antimicrobial activity against Escherichia coli DH10B harboring recombinant Aeromonas allosaccharophila AL-1 beta-lactamase PER1 by agar dilution method in presence of 4 ug/ml of clavulanic acid; type: functional; settings: K-12 DH10B
[11] = system: Escherichia coli; test: Antimicrobial activity against Escherichia coli DH10B harboring recombinant Aeromonas allosaccharophila AL-1 beta-lactamase PER2 by agar dilution method in presence of 4 ug/ml of clavulanic acid; type: functional; settings: K-12 DH10B
[12] = substrate: CC(C)(O/N=C(\C(=O)N[C@@H]1C(=O)N2C(C(=O)[O-])=C(C[n+]3ccccc3)CS[C@H]12)c1csc(N)n1)C(=O)O; test: (§3) Ratio of Kcat to Km for Aeromonas allosaccharophila AL-1 beta-lactamase PER6
Method in brief: (§4)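 PER-6 enzyme was purified from a crude extract of E. coli DH10B(pPER-6). Purification used cation exchange on S-Sepharose at pH 6.8, then anion exchange on Q-Sepharose at pH 8. Purity was >90% by SDS-PAGE. The purified enzyme was used for hydrolysis and inhibition measurements.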

[13] = substrate: CC(=O)OCC1=C(C(=O)O)N2C(=O)[C@@H](NC(=O)Cc3cccs3)[C@H]2SC1; test: as §3; method in brief: as §4
[14] = substrate: CO/N=C(\C(=O)N[C@@H]1C(=O)N2C(C(=O)[O-])=C(C[N+]3(C)CCCC3)CS[C@H]12)c1csc(N)n1; test: as §3; method in brief: as §4
[15] = substrate: CCN1CCN(C(=O)N[C@@H](C(=O)N[C@@H]2C(=O)N3[C@@H]2SC(C)(C)[C@@H]3C(=O)O)c2ccccc2)C(=O)C1=O; test: as §3; method in brief: as §4
[16] = substrate: C[C@@H](O)[C@H]1C(=O)N2C(C(=O)O)=C(S[C@@H]3CN[C@H](C(=O)N(C)C)C3)[C@H](C)[C@H]12; test: as §3; method in brief: as §4
[17] = substrate: C[C@H]1[C@H](NC(=O)/C(=N\OC(C)(C)C(=O)O)c2csc(N)n2)C(=O)N1S(=O)(=O)O; test: as §3; method in brief: as §4
[18] = substrate: C[C@@H](O)[C@H]1C(=O)N2C(C(=O)O)=C(S[C@@H]3CN[C@H](C(=O)Nc4cccc(C(=O)O)c4)C3)[C@H](C)[C@H]12; test: as §3; method in brief: as §4
[19] = substrate: C[C@@H](O)[C@H]1C(=O)N2C(C(=O)O)=C(SCCNC=N)C[C@H]12; test: as §3; method in brief: as §4
[20] = substrate: CO/N=C(\C(=O)N[C@@H]1C(=O)N2C(C(=O)O)=C(COC(C)=O)CS[C@H]12)c1csc(N)n1; test: as §3; method in brief: as §4
[21] = substrate: CC1(C)S[C@@H]2[C@H](NC(=O)[C@H](N)c3ccccc3)C(=O)N2[C@H]1C(=O)O; test: as §3; method in brief: as §4
[22] = substrate: CC1(C)S[C@@H]2[C@H](NC(=O)Cc3ccccc3)C(=O)N2[C@H]1C(=O)O; test: as §3; method in brief: as §4
[23] = substrate: CO/N=C(\C(=O)N[C@@H]1C(=O)N2C(C(=O)[O-])=C(C[n+]3cccc4c3CCC4)CS[C@H]12)c1csc(N)n1; test: as §3; method in brief: as §4
[24] = substrate: CC1(C)S[C@@H]2[C@H](NC(=O)[C@H](C(=O)O)c3ccsc3)C(=O)N2[C@H]1C(=O)O; test: as §3; method in brief: as §4
[25] = substrate: CC(C)(O/N=C(\C(=O)N[C@@H]1C(=O)N2C(C(=O)[O-])=C(C[n+]3ccccc3)CS[C@H]12)c1csc(N)n1)C(=O)O; test: (§5) Activity at Aeromonas allosaccharophila AL-1 beta-lactamase PER6; method in brief: as §4
[26] = substrate: CC(=O)OCC1=C(C(=O)O)N2C(=O)[C@@H](NC(=O)Cc3cccs3)[C@H]2SC1; test: as §5; method in brief: as §4
[27] = substrate: CO/N=C(\C(=O)N[C@@H]1C(=O)N2C(C(=O)[O-])=C(C[N+]3(C)CCCC3)CS[C@H]12)c1csc(N)n1; test: as §5; method in brief: as §4
[28] = substrate: CCN1CCN(C(=O)N[C@@H](C(=O)N[C@@H]2C(=O)N3[C@@H]2SC(C)(C)[C@@H]3C(=O)O)c2ccccc2)C(=O)C1=O; test: as §5; method in brief: as §4
[29] = substrate: C[C@@H](O)[C@H]1C(=O)N2C(C(=O)O)=C(S[C@@H]3CN[C@H](C(=O)N(C)C)C3)[C@H](C)[C@H]12; test: as §5; method in brief: as §4
[30] = substrate: C[C@H]1[C@H](NC(=O)/C(=N\OC(C)(C)C(=O)O)c2csc(N)n2)C(=O)N1S(=O)(=O)O; test: as §5; method in brief: as §4
[31] = substrate: C[C@@H](O)[C@H]1C(=O)N2C(C(=O)O)=C(S[C@@H]3CN[C@H](C(=O)Nc4cccc(C(=O)O)c4)C3)[C@H](C)[C@H]12; test: as §5; method in brief: as §4
[32] = substrate: C[C@@H](O)[C@H]1C(=O)N2C(C(=O)O)=C(SCCNC=N)C[C@H]12; test: as §5; method in brief: as §4
[33] = substrate: CO/N=C(\C(=O)N[C@@H]1C(=O)N2C(C(=O)O)=C(COC(C)=O)CS[C@H]12)c1csc(N)n1; test: as §5; method in brief: as §4
[34] = substrate: CC1(C)S[C@@H]2[C@H](NC(=O)[C@H](N)c3ccccc3)C(=O)N2[C@H]1C(=O)O; test: as §5; method in brief: as §4
[35] = substrate: CC1(C)S[C@@H]2[C@H](NC(=O)Cc3ccccc3)C(=O)N2[C@H]1C(=O)O; test: as §5; method in brief: as §4
[36] = substrate: CO/N=C(\C(=O)N[C@@H]1C(=O)N2C(C(=O)[O-])=C(C[n+]3cccc4c3CCC4)CS[C@H]12)c1csc(N)n1; test: as §5; method in brief: as §4
[37] = substrate: CC1(C)S[C@@H]2[C@H](NC(=O)[C@H](C(=O)O)c3ccsc3)C(=O)N2[C@H]1C(=O)O; test: as §5; method in brief: as §4

CO/N=C(\C(=O)N[C@@H]1C(=O)N2C(C(=O)[O-])=C(C[n+]3cccc4c3CCC4)CS[C@H]12)c1csc(N)n1 [CEFPIROME]
MIC [1]: 16 µg/mL
MIC [2]: 0.06 µg/mL (≈ 0.117 µM)
MIC [3]: 8 µg/mL
MIC [4]: 0.5 µg/mL (≈ 0.972 µM)
MIC [5]: 16 µg/mL

CC(C)(O/N=C(\C(=O)N[C@@H]1C(=O)N2C(C(=O)[O-])=C(C[n+]3ccccc3)CS[C@H]12)c1csc(N)n1)C(=O)O [CEFTAZIDIME]
MIC [1]: > 256 µg/mL
MIC [2]: 0.5 µg/mL (≈ 0.915 µM)
MIC [3]: > 256 µg/mL
kcat/Km [6]: 430000 M⁻¹ s⁻¹
MIC [4]: 128 µg/mL (≈ 234 µM)
MIC [5]: > 256 µg/mL

CC(=O)OCC1=C(C(=O)O)N2C(=O)[C@@H](NC(=O)Cc3cccs3)[C@H]2SC1 [CEPHALOTHIN]
MIC [1]: > 256 µg/mL
MIC [2]: 2 µg/mL (≈ 5.04 µM)
MIC [3]: > 256 µg/mL
kcat/Km [6]: 670000 M⁻¹ s⁻¹
MIC [4]: 16 µg/mL (≈ 40.4 µM)
MIC [5]: > 256 µg/mL

C[C@@H](O)[C@H]1C(=O)N2C(C(=O)O)=C(SCCNC=N)C[C@H]12 [IMIPENEM ANHYDROUS]
kcat/Km [6]: < 10000 M⁻¹ s⁻¹
MIC [4]: 1 µg/mL (≈ 3.34 µM)
MIC [7]: 0.5 µg/mL

C[C@@H](O)[C@H]1C(=O)N2C(C(=O)O)=C(S[C@@H]3CN[C@H](C(=O)N(C)C)C3)[C@H](C)[C@H]12 [MEROPENEM]
MIC [1]: 0.03 µg/mL
MIC [2]: 0.06 µg/mL (≈ 0.156 µM)
MIC [4]: 0.06 µg/mL (≈ 0.156 µM)
MIC [5]: 0.03 µg/mL

CO[C@@]1(NC(=O)C(C(=O)O)c2ccc(O)cc2)C(=O)N2C(C(=O)O)=C(CSc3nnnn3C)CO[C@@H]21 (some centres undefined) [MOXALACTAM]
MIC [1]: 1 µg/mL
MIC [2]: 0.12 µg/mL (≈ 0.231 µM)
MIC [3]: 2 µg/mL
MIC [4]: < 0.06 µg/mL
MIC [5]: 0.5 µg/mL

CCN1CCN(C(=O)N[C@@H](C(=O)N[C@@H]2C(=O)N3[C@@H]2SC(C)(C)[C@@H]3C(=O)O)c2ccccc2)C(=O)C1=O [PIPERACILLIN]
MIC [1]: 32 µg/mL
MIC [2]: 1 µg/mL (≈ 1.93 µM)
MIC [3]: 256 µg/mL
kcat/Km [6]: 200000 M⁻¹ s⁻¹
MIC [4]: 4 µg/mL (≈ 7.73 µM)
MIC [5]: 256 µg/mL

CC1(C)S[C@@H]2[C@H](NC(=O)[C@H](C(=O)O)c3ccsc3)C(=O)N2[C@H]1C(=O)O [TICARCILLIN]
MIC [1]: > 256 µg/mL
MIC [2]: 4 µg/mL (≈ 10.4 µM)
MIC [3]: > 256 µg/mL
MIC [8]: 4 µg/mL
MIC [9]: 12 µg/mL
MIC [10]: 16 µg/mL
MIC [4]: > 256 µg/mL
MIC [7]: 256 µg/mL
MIC [11]: 16 µg/mL
MIC [5]: > 256 µg/mL

B1: Extended-spectrum beta-lactamase PER-6 (Aeromonas allosaccharophila), D5HSX5 (protein)
chain: MNVIAKGVFTTTALLMLSLSSWVVSAQSPLLKEQIETIVTGKKATVGVAVWGPDDLEPLLVNPFEKFPMQSVFKMHLAMLVLHQVDQGKLDLNKTVAVNRAAVLQNTWSPMMKDHQGDEFTVTVQQLLQYSVSHSDNVACDLLFELVGGPAALHAYIQSLGIKETEVVANEAQMHADDQVQYKNWTSMKAAAQLLRKFEQKKQLSETSQALLWKWMVETTTGPQRLKGLLPAGTVVAHKTGTSGVRAGKTAATNDIGVIMLPDGRPLLVAVFVKDSAESARTNEAIIAQVAQAAYQFELKKLSAVSPD
kcat/Km [12]: 10 µM⁻¹ s⁻¹
kcat/Km [13]: 0.145 µM⁻¹ s⁻¹
kcat/Km [14]: 0.005 µM⁻¹ s⁻¹
kcat/Km [15]: 0.025 µM⁻¹ s⁻¹
kcat/Km [16]: 0.0004 µM⁻¹ s⁻¹
kcat/Km [17]: 75 µM⁻¹ s⁻¹
kcat/Km [18]: 0.0003 µM⁻¹ s⁻¹
kcat/Km [19]: 0.004 µM⁻¹ s⁻¹
kcat/Km [20]: 0.045 µM⁻¹ s⁻¹
kcat/Km [21]: 0.05 µM⁻¹ s⁻¹
kcat/Km [22]: 0.025 µM⁻¹ s⁻¹
kcat/Km [23]: 0.008 µM⁻¹ s⁻¹
kcat/Km [24]: 0.05 µM⁻¹ s⁻¹
Km [25]: 1000 µM
kcat [25]: 12 s⁻¹
Km [26]: 55 µM
kcat [26]: 8 s⁻¹
Km [27]: 2000 µM
kcat [27]: 10 s⁻¹
Km [28]: 4 µM
kcat [28]: 0.1 s⁻¹
Km [29]: 10 µM
kcat [29]: 0.004 s⁻¹
Km [30]: 40 µM
kcat [30]: 3 s⁻¹
Km [31]: 7 µM
kcat [31]: 0.002 s⁻¹
Km [32]: 1.5 µM
kcat [32]: 0.006 s⁻¹
Km [33]: 900 µM
kcat [33]: 40 s⁻¹
Km [34]: 20 µM
kcat [34]: 1 s⁻¹
Km [35]: 200 µM
kcat [35]: 5 s⁻¹
Km [36]: 1500 µM
kcat [36]: 12 s⁻¹
Km [37]: 9 µM
kcat [37]: 0.4 s⁻¹
